Assay results from ChEMBL document CHEMBL3616437, “Thiazole compounds with activity against Cryptococcus gattii and Cryptococcus neoformans in vitro” (Eur J Med Chem, 2015).
≈ marks a conversion by molar mass, not a printed value.

Assays:
[1] = test system: Cryptococcus gattii species complex; assay: Antifungal activity against Cryptococcus gattii L27/01 after 48 to 72 hrs by broth microdilution method; type: functional, Cryptococcus bacillisporus
Procedure, shortened: (§1)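 CLSI M27-A3 broth microdilution in RPMI with L-glutamine, buffered to pH 7.0 with 0.165 M MOPS. Colonies grown twice on SDA, 48 h at 35°C. Inoculum set to 70% transmittance at 530 nm, then diluted to 1-5 x10^3 cells/mL. Test agents dissolved in DMSO, serially diluted, tested at 0.1 to 62.5 µM. Plates held at 35°C for 48-72 h. MIC is the lowest concentration giving an optically clear well, read visually against drug-free growth controls.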

Cryptococcus neoformans [2] = assay: Antifungal activity against Cryptococcus neoformans ATCC 62066 after 48 to 72 hrs by broth microdilution method; type: functional
Vero = assay: Cytotoxicity against African green monkey Vero cells assessed as cell viability measured after 48 hrs by MTT assay; type: cell-based; conditions: Chlorocebus sabaeus
Procedure, shortened: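 VERO cells in D-MEM with 5% FBS, used up to 20 passages. Seeded 1 x 10^4 cells/well, pre-incubated 24 h at 37°C. Exposed 48 h at 37°C, 5% CO2, to eight nonserial dilutions from 100 to 0.0128 µM, with 0.5% DMSO control. MTT reduction read-out, corrected for background and blank. IC50 reported as median with 95% CI. Triplicate, two independent experiments.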

Cryptococcus neoformans [3] = assay: Antifungal activity against Cryptococcus neoformans WP after 48 to 72 hrs by broth microdilution method; type: functional
Procedure, shortened: (§2)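 CLSI M27-A3 broth microdilution. Isolates subcultured twice on SDA, 48 h at 35°C. Saline suspension adjusted to 70% transmittance at 530 nm, then diluted to 1-5 x10^3 cells/mL in RPMI with L-glutamine, 0.165 M MOPS, pH 7.0. Compounds in DMSO, tested at […]. 35°C for 48-72 h. MIC read visually as the lowest concentration giving an optically clear well.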

[4] = test system: Cryptococcus gattii species complex; assay: Antifungal activity against Cryptococcus gattii LMM818 after 48 to 72 hrs by broth microdilution method; type: functional, Cryptococcus bacillisporus; procedure, shortened: as §1
[5] = Cytotoxicity against C57BL/6 mouse peritoneal macrophages assessed as cell viability measured after 48 hrs by MTT assay; type: cell-based; conditions: C57BL/6, Peritoneal macrophage cell
Procedure, shortened: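 Thioglycollate-elicited peritoneal macrophages from male C57BL/6 mice, 6–8 weeks old, in RPMI with 10% FBS. Seeded 1 x 10^5 cells/well, pre-incubated 24 h at 37°C. Exposed 48 h at 37°C, 5% CO2, to eight nonserial dilutions from 100 to 0.0128 µM, with 0.5% DMSO control. MTT read-out, % inhibition versus DMSO control. IC50 reported as median with 95% CI. Triplicate, two independent experiments.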

[6] = test system: Cryptococcus bacillisporus; assay: Antifungal activity against Cryptococcus gattii ATCC 32608 after 48 to 72 hrs by broth microdilution method; type: functional; procedure, shortened: as §1
[7] = test system: Cryptococcus gattii species complex; assay: Antifungal activity against Cryptococcus gattii L24/01 after 48 to 72 hrs by broth microdilution method; type: functional, Cryptococcus bacillisporus; procedure, shortened: as §1
[8] = test system: Cryptococcus gattii species complex; assay: Antifungal activity against Cryptococcus gattii L28/02 after 48 to 72 hrs by broth microdilution method; type: functional, Cryptococcus bacillisporus; procedure, shortened: as §1
Cryptococcus neoformans [9] = assay: Antifungal activity against Cryptococcus neoformans 28JF after 48 to 72 hrs by broth microdilution method; type: functional; procedure, shortened: as §2
Cryptococcus neoformans [10] = assay: Antifungal activity against Cryptococcus neoformans 96806 after 48 to 72 hrs by broth microdilution method; type: functional; procedure, shortened: as §2
[11] = test system: Cryptococcus gattii species complex; assay: Ratio of compound MIC for Cryptococcus gattii LMM818 in presence of fluconazole to compound MIC for Cryptococcus gattii LMM818 in absence of fluconazole by checkerboard microtiter test; type: functional, Cryptococcus bacillisporus
Procedure, shortened: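 Checkerboard microdilution: eight two-fold dilutions of test compound (0.11 to 15.6 µM) crossed with amphotericin B (0.025 to 3.9 µM, in DMSO) or fluconazole (0.48 to 62.5 µM, in water). Inoculum per CLSI M27-A3 in RPMI-MOPS pH 7.0, 1-5 x10^3 cells/mL. Growth 48 to 72 h. Effective MIC is the combination concentration giving complete inhibition. FICs derived from MICs in combination versus alone.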

Cryptococcus neoformans [12] = assay: Antifungal activity against Cryptococcus neoformans 5396 after 48 to 72 hrs by broth microdilution method; type: functional; procedure, shortened: as §2
[13] = test system: Cryptococcus gattii species complex; assay: Antifungal activity against Cryptococcus gattii ICB181 after 48 to 72 hrs by broth microdilution method; type: functional, Cryptococcus bacillisporus; procedure, shortened: as §1
[14] = test system: Cryptococcus gattii species complex; assay: Antifungal activity against Cryptococcus gattii 547/OTTI-97-PI-10 after 48 to 72 hrs by broth microdilution method; type: functional, Cryptococcus bacillisporus; procedure, shortened: as §1
Cryptococcus neoformans [15] = assay: Antifungal activity against Cryptococcus neoformans F10 after 48 to 72 hrs by broth microdilution method; type: functional; procedure, shortened: as §2
[16] = test system: Cryptococcus gattii species complex; assay: Antifungal activity against Cryptococcus gattii 23/10993 after 48 to 72 hrs by broth microdilution method; type: functional, Cryptococcus bacillisporus; procedure, shortened: as §1
Cryptococcus neoformans [17] = assay: Antifungal activity against Cryptococcus neoformans VM-MCMMPI after 48 to 72 hrs by broth microdilution method; type: functional; procedure, shortened: as §2
[18] = Selectivity index, ratio of IC50 for African green monkey Vero cells to MIC for Cryptococcus neoformans ATCC 24067; type: toxicity, cell-based
Cryptococcus neoformans [19] = assay: Antifungal activity against Cryptococcus neoformans ATCC 24067 after 48 to 72 hrs by broth microdilution method; type: functional; procedure, shortened: as §2
[20] = test system: Cryptococcus gattii species complex; assay: Antifungal activity against Cryptococcus gattii 1913ER after 48 to 72 hrs by broth microdilution method; type: functional, Cryptococcus bacillisporus; procedure, shortened: as §1
[21] = Selectivity index, ratio of IC50 for C57BL/6 mouse peritoneal macrophages to MIC for Cryptococcus neoformans ATCC 24067
Procedure, shortened: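 SI = IC50/MIC. Thioglycollate-elicited peritoneal macrophages from C57BL/6 mice are seeded at 1 x 10^5/well. They are exposed for 48 h at 37°C to eight concentrations from 100 to 0.0128 µM. Viability read by MTT versus 0.5% DMSO control, triplicate in two experiments.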

[22] = test system: Cryptococcus gattii species complex; assay: Antifungal activity against Cryptococcus gattii 196L/03 after 48 to 72 hrs by broth microdilution method; type: functional, Cryptococcus bacillisporus; procedure, shortened: as §1
Cryptococcus neoformans [23] = assay: Antifungal activity against Cryptococcus neoformans CN31 after 48 to 72 hrs by broth microdilution method; type: functional; procedure, shortened: as §2
[24] = test system: Cryptococcus gattii species complex; assay: Antifungal activity against Cryptococcus gattii 135L/03 after 48 to 72 hrs by broth microdilution method; type: functional, Cryptococcus bacillisporus; procedure, shortened: as §1
Cryptococcus neoformans [25] = assay: Antifungal activity against Cryptococcus neoformans LMM820 after 48 to 72 hrs by broth microdilution method; type: functional; procedure, shortened: as §2
Cryptococcus neoformans [26] = assay: Antifungal activity against Cryptococcus neoformans ATCC 28957 after 48 to 72 hrs by broth microdilution method; type: functional; procedure, shortened: as §2
Cryptococcus neoformans [27] = assay: Antifungal activity against Cryptococcus neoformans 27JF after 48 to 72 hrs by broth microdilution method; type: functional; procedure, shortened: as §2

COc1ccc(-c2csc(N/N=C/C3CCCCC3)n2)cc1
MFC [1]: 3.9 µM (≈ 1.23 µg/mL) | MIC [1]: 2.2 µM (≈ 0.694 µg/mL) | MFC (Cryptococcus neoformans [2]): 7.8 µM (≈ 2.46 µg/mL) | MIC (Cryptococcus neoformans [2]): 1.9 µM (≈ 0.599 µg/mL) | IC50 (Vero): > 100 µM | MFC (Cryptococcus neoformans [3]): 3.9 µM (≈ 1.23 µg/mL) | MIC (Cryptococcus neoformans [3]): 3.2 µM (≈ 1.01 µg/mL) | MFC [4]: 7.8 µM (≈ 2.46 µg/mL) | MIC [4]: 4.5 µM (≈ 1.42 µg/mL) | IC50 [5]: > 100 µM | MFC [6]: 3.9 µM (≈ 1.23 µg/mL) | MIC [6]: 2.9 µM (≈ 0.915 µg/mL) | MFC [7]: 3.9 µM (≈ 1.23 µg/mL) | MIC [7]: 2.9 µM (≈ 0.915 µg/mL) | MFC [8]: 7.8 µM (≈ 2.46 µg/mL) | MIC [8]: 4.2 µM (≈ 1.32 µg/mL) | MFC (Cryptococcus neoformans [9]): 7.8 µM (≈ 2.46 µg/mL) | MIC (Cryptococcus neoformans [9]): 3.5 µM (≈ 1.1 µg/mL) | MFC (Cryptococcus neoformans [10]): 1.9 µM (≈ 0.599 µg/mL) | MIC (Cryptococcus neoformans [10]): 1.9 µM (≈ 0.599 µg/mL) | fractional inhibitory concentration index (FICI) [11]: 1.19 | MFC (Cryptococcus neoformans [12]): 3.9 µM (≈ 1.23 µg/mL) | MIC (Cryptococcus neoformans [12]): 2.2 µM (≈ 0.694 µg/mL) | MFC [13]: 1.9 µM (≈ 0.599 µg/mL) | MIC [13]: 1.4 µM (≈ 0.442 µg/mL) | MFC [14]: 3.9 µM (≈ 1.23 µg/mL) | MIC [14]: 2.6 µM (≈ 0.82 µg/mL) | MFC (Cryptococcus neoformans [15]): 3.9 µM (≈ 1.23 µg/mL) | MIC (Cryptococcus neoformans [15]): 2.2 µM (≈ 0.694 µg/mL) | MFC [16]: 3.9 µM (≈ 1.23 µg/mL) | MIC [16]: 2.6 µM (≈ 0.82 µg/mL) | MFC (Cryptococcus neoformans [17]): 3.9 µM (≈ 1.23 µg/mL) | MIC (Cryptococcus neoformans [17]): 2.2 µM (≈ 0.694 µg/mL) | selectivity ratio [18]: 52.6 | MIC (Cryptococcus neoformans [19]): 1.9 µM (≈ 0.599 µg/mL) | MFC [20]: 3.9 µM (≈ 1.23 µg/mL) | MIC [20]: 2.2 µM (≈ 0.694 µg/mL) | Ratio [21]: 52.63 | MFC [22]: 3.9 µM (≈ 1.23 µg/mL) | MIC [22]: 2.9 µM (≈ 0.915 µg/mL) | MFC (Cryptococcus neoformans [23]): 3.9 µM (≈ 1.23 µg/mL) | MIC (Cryptococcus neoformans [23]): 1.9 µM (≈ 0.599 µg/mL) | MFC [24]: 3.9 µM (≈ 1.23 µg/mL) | MIC [24]: 2.6 µM (≈ 0.82 µg/mL) | MFC (Cryptococcus neoformans [25]): 7.8 µM (≈ 2.46 µg/mL) | MIC (Cryptococcus neoformans [25]): 3.2 µM (≈ 1.01 µg/mL) | MFC (Cryptococcus neoformans [26]): 3.9 µM (≈ 1.23 µg/mL) | MIC (Cryptococcus neoformans [26]): 2.2 µM (≈ 0.694 µg/mL) | MFC (Cryptococcus neoformans [27]): 7.8 µM (≈ 2.46 µg/mL) | MIC (Cryptococcus neoformans [27]): 3.5 µM (≈ 1.1 µg/mL)
